Laboratory results: ChEMBL document CHEMBL1134286, “Novel erythromycin derivatives with aryl groups tethered to the C-6 position are potent protein synthesis inhibitors and active against multidrug-resistant respiratory pathogens” (J Med Chem, 2001)
Converted amounts (≈) assume the structure as drawn.

Key:
[1] = Minimum inhibitory concentration against Streptococcus pyogenes 930MLSB; type: functional
Outline: (§1)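 MICs were determined by agar dilution following National Committee for Clinical Laboratory Standards recommendations. Values are in µg/mL.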

[2] = Minimum inhibitory concentration against Streptococcus pyogenes EES 61 Ery-S; type: functional; outline: as §1
Staphylococcus aureus [3] = test: Minimum inhibitory concentration against Staphylococcus aureus A 5177 MLSB-i; type: functional; outline: as §1
Staphylococcus aureus [4] = test: Minimum inhibitory concentration against Staphylococcus aureus ATCC 6538PEry-S; type: functional; conditions: ATCC 6538P; outline: as §1
Streptococcus pneumoniae [5] = test: Minimum inhibitory concentration against Streptococcus pneumoniae ATCC 6303 Ery-S; type: functional; outline: as §1
Staphylococcus aureus [6] = test: Minimum inhibitory concentration against Staphylococcus aureus 10649 (erythromycin susceptible strain); type: functional; outline: as §1
[7] = Minimum inhibitory concentration against Streptococcus pneumoniae 5737 MLSB; type: functional; outline: as §1
Streptococcus pneumoniae [8] = test: Minimum inhibitory concentration against Streptococcus pneumoniae 5649 efflux; type: functional; outline: as §1
[9] = Minimum inhibitory concentration against Haemophilus influenzae DILL Amp-R; type: functional; outline: as §1
[10] = Minimum inhibitory concentration against Streptococcus pyogenes PIU2548 efflux; type: functional; outline: as §1
Mus musculus [11] = organism: Mus musculus; test: Mouse protection tests for effective dose against Staphylococcus aureus 10649 ((erythromycin susceptible strain)) infected mice; type: functional
Streptococcus pneumoniae [12] = test: Minimum inhibitory concentration against Streptococcus pneumoniae 6303 (erythromycin susceptible strain); type: functional; outline: as §1
Mus musculus [13] = organism: Mus musculus; test: Mouse protection tests for effective dose against Streptococcus pneumoniae 6303 ((erythromycin susceptible strain)) infected mice; type: functional
Staphylococcus aureus [14] = test: Minimum inhibitory concentration against Staphylococcus aureus A 5278 MLSB-c; type: functional; outline: as §1
Streptococcus pneumoniae [15] = test: Cell free inhibiting activity against MLSB-resistant strain Streptococcus pneumoniae 1813 (methylated ribosomes for transcription/translation assay)
Streptococcus pneumoniae [16] = test: Cell free inhibiting activity against erythromycin-susceptible strain Streptococcus pneumoniae 5635 (Wild type ribosomes for transcription/translation assay); type: functional
Outline: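 Cell-free coupled transcription/translation assay using bacterial ribosome S-30 extracts. Wild-type ribosomes were isolated from the erythromycin-susceptible strain S. pneumoniae 5635. Inhibition is reported as IC50 (µM).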

| SMILES | MIC [1] | MIC [2] | MIC (Staphylococcus aureus [3]) | MIC (Staphylococcus aureus [4]) | MIC (Streptococcus pneumoniae [5]) | MIC (Staphylococcus aureus [6]) | MIC [7] | MIC (Streptococcus pneumoniae [8]) | MIC [9] | MIC [10] | ED50 (Mus musculus [11]) | MIC (Streptococcus pneumoniae [12]) | ED50 (Mus musculus [13]) | MIC (Staphylococcus aureus [14]) | IC50 (Streptococcus pneumoniae [15]) | IC50 (Streptococcus pneumoniae [16]) |
| --- | --- | --- | --- | --- | --- | --- | --- | --- | --- | --- | --- | --- | --- | --- | --- | --- |
| CC[C@H]1OC(=O)[C@H](C)C(=O)[C@H](C)[C@@H](O[C@@H]2O[C@H](C)C[C@H](N(C)C)[C@H]2O)[C@](C)(OCCCc2cnc3ccccc3c2)C[C@@H](C)C(=O)[C@H](C)[C@H]2NC(=O)O[C@@]21C | 4 µg/mL (≈ 5.21 µM) | 0.004 µg/mL (≈ 0.00521 µM) | 0.1 µg/mL (≈ 0.13 µM) | 0.1 µg/mL (≈ 0.13 µM) | 0.015 µg/mL (≈ 0.0195 µM) | 0.1 µg/mL (≈ 0.13 µM) | 8 µg/mL (≈ 10.4 µM) | 0.25 µg/mL (≈ 0.326 µM) | 2 µg/mL (≈ 2.6 µM) | 0.25 µg/mL (≈ 0.326 µM) | 27.1 mg/kg | 0.015 µg/mL (≈ 0.0195 µM) | 33 mg/kg | > 100 µg/mL |  |  |
| C=CCO[C@]1(C)C[C@@H](C)C(=O)[C@H](C)[C@H]2NC(=O)O[C@]2(C)[C@@H](CC)OC(=O)[C@H](C)C(=O)[C@H](C)[C@H]1O[C@@H]1O[C@H](C)C[C@H](N(C)C)[C@H]1O | > 64 µg/mL | 0.25 µg/mL (≈ 0.391 µM) | 1.56 µg/mL (≈ 2.44 µM) | 0.78 µg/mL (≈ 1.22 µM) | 0.5 µg/mL (≈ 0.783 µM) |  | > 64 µg/mL | 0.25 µg/mL (≈ 0.391 µM) | 64 µg/mL (≈ 100 µM) | 1 µg/mL (≈ 1.57 µM) |  |  |  | > 100 µg/mL | > 500 µM | 350 nM |
| CC[C@H]1OC(=O)[C@H](C)C(=O)[C@H](C)[C@@H](O[C@@H]2O[C@H](C)C[C@H](N(C)C)[C@H]2O)[C@](C)(OC/C=C/c2cnc3ccccc3c2)C[C@@H](C)C(=O)[C@H](C)[C@@H](O)[C@]1(C)O | 100 µg/mL (≈ 135 µM) | 0.2 µg/mL (≈ 0.27 µM) | 0.2 µg/mL (≈ 0.27 µM) | 0.2 µg/mL (≈ 0.27 µM) | 0.03 µg/mL (≈ 0.0405 µM) | 0.2 µg/mL (≈ 0.27 µM) | 16 µg/mL (≈ 21.6 µM) | 0.25 µg/mL (≈ 0.337 µM) | 16 µg/mL (≈ 21.6 µM) | 0.1 µg/mL (≈ 0.135 µM) | 27.2 mg/kg | 0.03 µg/mL (≈ 0.0405 µM) | > 40 mg/kg | > 100 µg/mL |  |  |
| CC[C@H]1OC(=O)[C@H](C)C(=O)[C@H](C)[C@@H](O[C@@H]2O[C@H](C)C[C@H](N(C)C)[C@H]2O)[C@](C)(OC/C=C/c2ccc3ncncc3c2)C[C@@H](C)C(=O)[C@H](C)[C@H]2NC(=O)O[C@@]21C | 2 µg/mL (≈ 2.61 µM) | 0.03 µg/mL (≈ 0.0391 µM) | 0.2 µg/mL (≈ 0.261 µM) | 0.2 µg/mL (≈ 0.261 µM) | 0.03 µg/mL (≈ 0.0391 µM) | 0.2 µg/mL (≈ 0.261 µM) | 0.5 µg/mL (≈ 0.652 µM) | 0.25 µg/mL (≈ 0.326 µM) | 4 µg/mL (≈ 5.22 µM) | 0.5 µg/mL (≈ 0.652 µM) | 9.2 mg/kg | 0.03 µg/mL (≈ 0.0391 µM) | 40.3 mg/kg | > 100 µg/mL |  |  |
| CC[C@H]1OC(=O)[C@H](C)C(=O)[C@H](C)[C@@H](O[C@@H]2O[C@H](C)C[C@H](N(C)C)[C@H]2O)[C@](C)(OC/C=C/c2ccccc2)C[C@@H](C)C(=O)[C@H](C)[C@H]2NC(=O)O[C@@]21C | 64 µg/mL (≈ 89.5 µM) | 0.03 µg/mL (≈ 0.042 µM) | 0.1 µg/mL (≈ 0.14 µM) | 0.1 µg/mL (≈ 0.14 µM) | 0.03 µg/mL (≈ 0.042 µM) | 0.1 µg/mL (≈ 0.14 µM) | 64 µg/mL (≈ 89.5 µM) | 0.25 µg/mL (≈ 0.35 µM) | 4 µg/mL (≈ 5.6 µM) | 0.25 µg/mL (≈ 0.35 µM) | 30.2 mg/kg | 0.03 µg/mL (≈ 0.042 µM) | > 40 mg/kg | > 100 µg/mL |  |  |
| CC[C@H]1OC(=O)[C@H](C)C(=O)[C@H](C)[C@@H](O[C@@H]2O[C@H](C)C[C@H](N(C)C)[C@H]2O)[C@](C)(OC)C[C@@H](C)C(=O)[C@H](C)[C@H]2N(CCCCn3cnc(-c4cccnc4)c3)C(=O)O[C@]12C [TELITHROMYCIN] |  |  |  |  |  | 0.1 µg/mL (≈ 0.123 µM) |  |  |  |  | 12.5 mg/kg | 0.004 µg/mL (≈ 0.00493 µM) | 34.1 mg/kg |  |  |  |
| CC[C@H]1OC(=O)[C@H](C)C(=O)[C@H](C)[C@@H](O[C@@H]2O[C@H](C)C[C@H](N(C)C)[C@H]2O)[C@](C)(OC/C=C/c2cnc3ccsc3c2)C[C@@H](C)C(=O)[C@H](C)[C@H]2NC(=O)O[C@@]21C | 1 µg/mL (≈ 1.3 µM) | 0.008 µg/mL (≈ 0.0104 µM) | 0.05 µg/mL (≈ 0.0648 µM) | 0.05 µg/mL (≈ 0.0648 µM) | 0.004 µg/mL (≈ 0.00518 µM) | 0.05 µg/mL (≈ 0.0648 µM) | 0.5 µg/mL (≈ 0.648 µM) | 0.25 µg/mL (≈ 0.324 µM) | 2 µg/mL (≈ 2.59 µM) | 0.25 µg/mL (≈ 0.324 µM) | > 50 mg/kg | 0.004 µg/mL (≈ 0.00518 µM) |  | > 100 µg/mL | 150 µM | 70 nM |
| CC[C@H]1OC(=O)[C@H](C)C(=O)[C@H](C)[C@@H](O[C@@H]2O[C@H](C)C[C@H](N(C)C)[C@H]2O)[C@](C)(OC/C=C/c2cnc3ccncc3c2)C[C@@H](C)C(=O)[C@H](C)[C@H]2NC(=O)O[C@@]21C | 4 µg/mL (≈ 5.22 µM) | 0.015 µg/mL (≈ 0.0196 µM) | 0.05 µg/mL (≈ 0.0652 µM) | 0.05 µg/mL (≈ 0.0652 µM) | 0.008 µg/mL (≈ 0.0104 µM) | 0.05 µg/mL (≈ 0.0652 µM) | 0.25 µg/mL (≈ 0.326 µM) | 0.5 µg/mL (≈ 0.652 µM) | 2 µg/mL (≈ 2.61 µM) | 0.5 µg/mL (≈ 0.652 µM) | 12.5 mg/kg | 0.008 µg/mL (≈ 0.0104 µM) | > 50 mg/kg | > 100 µg/mL |  |  |
